From ChEMBL document CHEMBL1157195, “Synthesis, cytotoxic activity, and SAR analysis of the derivatives of taxchinin A and brevifoliol” (Bioorg Med Chem, 2008)
Active and inactive are the calls of the source. The calls are words filed in the database; no cut-off is given here.

tested on: A459; test: (§1) Cytotoxicity against human A459 cells after 72 hrs by sulforhodamine B assay; format: cell-based; conditions: not given
Outline: (§2)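 Human non-small lung cancer cells (A459, ATCC), exponentially growing, seeded at 4 × 10^4/mL in 96-well plates and pre-incubated 72 h at 37 °C, 5% CO2. Compounds added at 100, 10, 1 and 0.1 μM; further 72 h exposure. Cells fixed with cold 50% TCA (4 °C, 1 h), stained 30 min with 0.4% SRB in 1% acetic acid, dye solubilized in 10 mM unbuffered Tris; OD read at 570 nm.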

Structure (SMILES)	Activity
C=C1[C@H]2C[C@]3(C(C)(C)O)CC(=O)C(C)=C3[C@@H](OC(=O)c3ccccc3)[C@H](OC(C)=O)[C@]2(C)[C@@H](OC(C)=O)C[C@@H]1O	inactive
C=C1[C@H]2C[C@]3(C(C)(C)O)C[C@H](O)C(C)=C3[C@@H](OC(=O)c3ccccc3)[C@H](OC(C)=O)[C@]2(C)[C@@H](OC(C)=O)C[C@@H]1O	inactive

tested on: not listed separately; test: as §1; format: cell-based; conditions: Homo sapiens, A459, 72 h; read-out: IC50; outline: as §2

Structure (SMILES)	IC50 [µM]
C=C1C(=O)C[C@H](OC(C)=O)[C@@]2(C)[C@@H](OC(C)=O)[C@H](OC(=O)c3ccccc3)C3=C(C)[C@H]4C[C@]3([C@@H](OC(C)=O)[C@H]12)C(C)(C)O4	0.75
C=C1[C@H]2C=C3CC(=O)C(C)=C3C(OC(=O)c3ccccc3)=C[C@]2(C)[C@@H](OC(C)=O)C[C@@H]1O	80.7
CC(=O)O[C@H]1CC=C(C=O)[C@H]2C=C3CC(=O)C(C)=C3[C@@H](OC(=O)c3ccccc3)[C@H](OC(C)=O)[C@]12C	11.3
C=C1C(=O)C[C@H](OC(C)=O)[C@@]2(C)[C@@H](OC(C)=O)[C@H](OC(=O)c3ccccc3)C3=C(C)[C@@H](O)C[C@@]3(C(C)(C)O)[C@@H](OC(C)=O)[C@H]12	3.16
C=C1C(=O)C=C[C@]2(C)[C@@H]1C[C@]1(C(C)(C)O)CC(=O)C(C)=C1[C@@H](OC(=O)c1ccccc1)[C@@H]2OC(C)=O	6.22
C=C1C(=O)C=C[C@]2(C)[C@@H]1C=C1CC(=O)C(C)=C1[C@@H](OC(=O)c1ccccc1)[C@@H]2OC(C)=O	2.8
CC(=O)O[C@H]1CC=C(C=O)[C@H]2C[C@@]34C[C@@H](OC3(C)C)C(C)=C4[C@@H](OC(=O)c3ccccc3)[C@H](OC(C)=O)[C@]12C	6.17
C=C1C(=O)C[C@H](OC(C)=O)[C@@]2(C)[C@@H](OC(C)=O)[C@H](OC(=O)c3ccccc3)C3=C(C)[C@@H](O[Si](C)(C)C(C)(C)C)C[C@@]3(C(C)(C)O)[C@@H](OC(C)=O)[C@H]12	0.48
C=C1C(=O)C[C@H](OC(C)=O)[C@@]2(C)[C@@H](OC(C)=O)[C@H](OC(=O)c3ccccc3)C3=C(C)C(=O)C[C@@]3(C(C)(C)O)[C@@H](OC(C)=O)[C@H]12 [5,13-DIOXOTAXCHININ A]	1.68
CC(=O)O[C@H]1CC=C(C=O)[C@H]2C[C@]3(C(C)(C)O)CC(=O)C(C)=C3[C@@H](OC(=O)c3ccccc3)[C@H](OC(C)=O)[C@]12C	31.6
C=C1C(=O)C=C[C@@]2(C)[C@@H](OC(C)=O)[C@H](OC(=O)c3ccccc3)C3=C(C)C(=O)C[C@@]3(C(C)(C)O)[C@@H](OC(C)=O)[C@H]12	2.48
C=C1[C@@H](O)C[C@H](OC(C)=O)[C@@]2(C)[C@@H](OC(C)=O)[C@H](OC(=O)c3ccccc3)C3=C(C)C(=O)C[C@@]3(C(C)(C)O)[C@@H](OC(C)=O)[C@H]12 [13-OXO-TAXCHININ A]	91.6
C=C1[C@H]2C=C3CC(=O)C(C)=C3[C@@H](OC(=O)c3ccccc3)[C@H](OC(C)=O)[C@]2(C)[C@@H](OC(C)=O)C[C@@H]1O	21.5
C=C1[C@@H](O[Si](CC)(CC)CC)C[C@H](OC(C)=O)[C@@]2(C)[C@@H](OC(C)=O)[C@H](OC(=O)c3ccccc3)C3=C(C)[C@@H](O[Si](CC)(CC)CC)C[C@@]3(C(C)(C)O)[C@@H](OC(C)=O)[C@H]12	87.3
C=C1[C@@H](O[Si](CC)(CC)CC)C[C@H](OC(C)=O)[C@]2(C)[C@@H]1C=C1CC(=O)C(C)=C1[C@@H](OC(=O)c1ccccc1)[C@@H]2OC(C)=O	17.4
C=C1[C@@H](O)C[C@H](OC(C)=O)[C@@]2(C)[C@@H](OC(C)=O)[C@H](OC(=O)c3ccccc3)C3=C(C)[C@@H](O)C[C@@]3(C(C)(C)O)[C@@H](OC(C)=O)[C@H]12 [TAXCHININ A]	60.5
C=C1C(=O)C=C[C@@]2(C)[C@@H](OC(C)=O)[C@H](OC(=O)c3ccccc3)C3=C(C)[C@@H](O)C[C@@]3(C(C)(C)O)[C@@H](OC(C)=O)[C@H]12	5.89
C=C1[C@@H](O)C[C@H](OC(C)=O)[C@@]2(C)[C@@H](OC(C)=O)[C@H](OC(=O)c3ccccc3)C3=C(C)[C@@H](O[Si](C)(C)C(C)(C)C)C[C@@]3(C(C)(C)O)[C@@H](OC(C)=O)[C@H]12	12.4
C=C1[C@H]2C[C@@]34C[C@@H](OC3(C)C)C(C)=C4[C@@H](OC(=O)c3ccccc3)[C@H](OC(C)=O)[C@]2(C)[C@@H](OC(C)=O)C[C@@H]1O	46.5

same assay, conditions: a459

Structure (SMILES)	IC50
C=C1[C@@H](O)C[C@H](OC(C)=O)[C@@]2(C)[C@@H](OC(C)=O)[C@H](OC(=O)c3ccccc3)C3=C(C)[C@H]4C[C@]3([C@@H](OC(C)=O)[C@H]12)C(C)(C)O4	Not Active
C=C1[C@@H](O[Si](C)(C)C(C)(C)C)C[C@H](OC(C)=O)[C@@]2(C)[C@@H](OC(C)=O)[C@H](OC(=O)c3ccccc3)C3=C(C)[C@@H](O[Si](C)(C)C(C)(C)C)C[C@@]3(C(C)(C)O)[C@@H](OC(C)=O)[C@H]12	Not Active
